# ChEMBL document CHEMBL3603771, “Synthesis, biological evaluation and docking study of maleimide derivatives bearing benzenesulfonamide as selective COX-2 inhibitors and anti-inflammatory agents” (Bioorg Med Chem, 2015)
# What was measured:
# [1] = Selectivity index, ratio of inhibition of human recombinant COX2 to inhibition of ovine COX1
# Procedure, shortened: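 Ovine COX-1 or human recombinant COX-2 in 0.1 M Tris-HCl pH 8 with heme, preincubated with compound (DMSO stock) 5 min at 25°C. TMPD and arachidonic acid then added, 2 min at 25°C. Peroxidase activity read as oxidized TMPD at 590 nm. Compounds tested at 1 μM; % inhibition is the mean of two determinations. Selectivity index taken as COX-2/COX-1.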
# [2] = target: T1, Prostaglandin G/H synthase 1 (Ovis aries) (UniProt P05979); assay: Inhibition of ovine COX1 using arachidonic acid as substrate at 1 uM preincubated for 5 mins measured after 2 mins by colorimetric analysis
# T1 sequence (whole entry): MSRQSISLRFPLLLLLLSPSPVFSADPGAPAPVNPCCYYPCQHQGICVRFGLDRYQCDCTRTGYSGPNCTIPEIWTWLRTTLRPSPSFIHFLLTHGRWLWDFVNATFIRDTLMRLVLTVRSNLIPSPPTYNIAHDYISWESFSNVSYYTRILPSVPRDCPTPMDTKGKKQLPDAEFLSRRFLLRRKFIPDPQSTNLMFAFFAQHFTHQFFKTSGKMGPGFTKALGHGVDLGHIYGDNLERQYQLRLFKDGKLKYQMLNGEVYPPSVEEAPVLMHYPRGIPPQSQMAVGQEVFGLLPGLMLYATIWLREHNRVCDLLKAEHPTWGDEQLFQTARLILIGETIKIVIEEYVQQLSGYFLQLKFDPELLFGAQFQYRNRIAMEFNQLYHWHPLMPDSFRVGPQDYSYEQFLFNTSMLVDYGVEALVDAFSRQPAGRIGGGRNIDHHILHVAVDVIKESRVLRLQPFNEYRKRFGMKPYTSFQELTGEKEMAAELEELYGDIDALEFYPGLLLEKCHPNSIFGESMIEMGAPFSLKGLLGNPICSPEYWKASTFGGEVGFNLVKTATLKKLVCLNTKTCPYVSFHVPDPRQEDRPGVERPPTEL
# Procedure, shortened: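 Ovine COX-1 or human recombinant COX-2 in 0.1 M Tris-HCl pH 8 with heme, preincubated with compound (DMSO stock) 5 min at 25°C. TMPD and arachidonic acid then added, 2 min at 25°C. Peroxidase activity read as oxidized TMPD at 590 nm. Selectivity index taken as COX-2/COX-1.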
# [3] = target: T2, Prostaglandin G/H synthase 2 (Homo sapiens) (UniProt P35354); details: at 1 µM;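 note: recombinant enzyme with arachidonic acid substrate, compound preincubated 5 min, colorimetric read-out taken 2 min after reaction start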
# T2 sequence (whole entry): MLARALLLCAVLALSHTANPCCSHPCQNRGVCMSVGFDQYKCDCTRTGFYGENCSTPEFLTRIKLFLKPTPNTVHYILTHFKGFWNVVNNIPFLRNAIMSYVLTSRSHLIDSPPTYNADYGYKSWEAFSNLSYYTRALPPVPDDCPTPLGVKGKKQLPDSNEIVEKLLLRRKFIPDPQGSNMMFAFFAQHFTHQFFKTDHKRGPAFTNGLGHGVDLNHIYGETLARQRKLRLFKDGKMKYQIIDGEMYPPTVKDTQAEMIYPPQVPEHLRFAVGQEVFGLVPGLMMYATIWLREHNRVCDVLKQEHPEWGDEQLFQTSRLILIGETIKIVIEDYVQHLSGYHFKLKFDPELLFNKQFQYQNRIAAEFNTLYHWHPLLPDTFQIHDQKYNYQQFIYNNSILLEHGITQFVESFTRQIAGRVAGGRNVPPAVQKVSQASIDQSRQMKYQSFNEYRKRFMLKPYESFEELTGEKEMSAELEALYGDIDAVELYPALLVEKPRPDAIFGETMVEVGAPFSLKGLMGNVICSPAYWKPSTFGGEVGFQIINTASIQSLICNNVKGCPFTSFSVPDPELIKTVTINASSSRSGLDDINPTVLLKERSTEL
# Rattus norvegicus [4] = assay: Toxicity in Wistar albino rat assessed as ulcer index at 20 mg/kg, po qd for 3 days measured after 6 hrs of last dose; type: organism-based; details: in vivo
# Procedure, shortened: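 Male albino rats, 150-200 g, fasted 12 h with water ad libitum. Dosed orally at 20 mg/kg/day once daily for 3 days; controls received 7% gum acacia vehicle. Killed by ether overdose 6 h after the last dose. Stomachs opened along the greater curvature and scored for ulcers. Ulcer index by the Robert method from % incidence/10, mean ulcer number per stomach and severity score.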
# Rattus norvegicus [5] = assay: Antiinflammatory activity in Wistar albino rat assessed as inhibition of carrageenan-induced hind paw edema at 20 mg/kg, po after 3 hrs by plethysmometer; type: functional
# Procedure, shortened: (§1)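 Adult male Wistar albino rats, 150-200 g, fasted 24 h, six per group. Compounds at 20 mg/kg suspended in 1% CMC in water (10 mL/kg) given orally; vehicle-only controls. Carrageenan in normal saline injected into the plantar surface of the right hind paw 30 min after dosing.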
# Rattus norvegicus [6] = assay: Antiinflammatory activity in Wistar albino rat assessed as inhibition of carrageenan-induced hind paw edema at 20 mg/kg, po after 1 hr by plethysmometer; type: functional; procedure, shortened: as §1
# Rattus norvegicus [7] = assay: Antiinflammatory activity in Wistar albino rat assessed as inhibition of carrageenan-induced hind paw edema at 20 mg/kg, po after 5 hrs by plethysmometer; type: functional; procedure, shortened: as §1
SMILES,Selectivity Index [1],inhibition [2],inhibition [3],UI (Rattus norvegicus [4]),inhibition in vivo at 20 mg/kg (Rattus norvegicus [5]),inhibition in vivo at 20 mg/kg (Rattus norvegicus [6]),inhibition in vivo at 20 mg/kg (Rattus norvegicus [7])
NS(=O)(=O)c1ccc(N2C(=O)C(Cl)=C(Nc3ccc([N+](=O)[O-])cc3)C2=O)cc1,19.1,0.89%,17.1%,–,–,–,–
NS(=O)(=O)c1ccc(N2C(=O)C(Cl)=C(Nc3cccc(F)c3)C2=O)cc1,55.4,0.89%,49.3%,8.3,81%,79.8%,82.6%
NS(=O)(=O)c1ccc(N2C(=O)C(Cl)=C(Nc3ccc(Cl)c(Cl)c3)C2=O)cc1,3.78,8.03%,30.4%,–,–,–,–
NS(=O)(=O)c1ccc(N2C(=O)C(Cl)=C(N3CCCCC3)C2=O)cc1,14.7,0.44%,6.45%,–,–,–,–
Cc1cc(C)cc(NC2=C(Cl)C(=O)N(c3ccc(S(N)(=O)=O)cc3)C2=O)c1,15.7,0.44%,6.91%,–,–,–,–
NS(=O)(=O)c1ccc(N2C(=O)C(Cl)=C(Nc3ccc(Cl)cc3)C2=O)cc1,2.6,9.37%,24.4%,–,–,–,–
NS(=O)(=O)c1ccc(N2C(=O)C(Cl)=C(Nc3ccc(C(F)(F)F)cc3)C2=O)cc1,6.78,4.01%,27.2%,–,–,–,–
Cc1ccc(-c2cc(C(F)(F)F)nn2-c2ccc(S(N)(=O)=O)cc2)cc1 [CELECOXIB],–,–,–,11.9,100%,92.2%,100%
NS(=O)(=O)c1ccc(N2C(=O)C(Cl)=C(Nc3cccc(Cl)c3)C2=O)cc1,47.6,0.89%,42.4%,–,70.4%,69.1%,72.1%
NS(=O)(=O)c1ccc(N2C(=O)C(Cl)=C(Nc3ccc(F)cc3)C2=O)cc1,20.8,1.33%,27.6%,–,–,–,–
NS(=O)(=O)c1ccc(N2C(=O)C(Cl)=C(Cl)C2=O)cc1,0.611,12.1%,7.37%,–,–,–,–
Cc1ccc(NC2=C(Cl)C(=O)N(c3ccc(S(N)(=O)=O)cc3)C2=O)c(C)c1,2.57,5.35%,13.8%,–,–,–,–

# Now from value to molecule, other results behind:
Selectivity Index [1],inhibition [2],inhibition [3],SMILES,UI (Rattus norvegicus [4]),inhibition in vivo at 20 mg/kg (Rattus norvegicus [5]),inhibition in vivo at 20 mg/kg (Rattus norvegicus [6]),inhibition in vivo at 20 mg/kg (Rattus norvegicus [7])
11.9,0.89%,10.6%,COc1ccc(NC2=C(Cl)C(=O)N(c3ccc(S(N)(=O)=O)cc3)C2=O)cc1,–,–,–,–
1.62,6.25%,10.1%,Cc1ccccc1NC1=C(Cl)C(=O)N(c2ccc(S(N)(=O)=O)cc2)C1=O,–,–,–,–
44.5,0.89%,39.6%,NS(=O)(=O)c1ccc(N2C(=O)C(Cl)=C(Nc3ccccc3)C2=O)cc1,–,56.8%,35.4%,62.1%
6.78,4.01%,27.2%,NS(=O)(=O)c1ccc(N2C(=O)C(Cl)=C(Nc3cccc(Cl)c3Cl)C2=O)cc1,–,–,–,–
49.7,0.89%,44.2%,COc1cccc(NC2=C(Cl)C(=O)N(c3ccc(S(N)(=O)=O)cc3)C2=O)c1,–,71.5%,73%,77.3%
12.9,1.78%,23%,Nc1ccccc1NC1=C(Cl)C(=O)N(c2ccc(S(N)(=O)=O)cc2)C1=O,–,–,–,–
2.19,7.14%,15.7%,COc1ccccc1NC1=C(Cl)C(=O)N(c2ccc(S(N)(=O)=O)cc2)C1=O,–,–,–,–
44.5,0.89%,39.6%,NS(=O)(=O)c1ccc(N2C(=O)C(Cl)=C(Nc3ccccc3F)C2=O)cc1,–,71%,69.2%,74.9%
